Test results published in PubChem BioAssay.
Activity calls are given as the source filed them.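 The calls were made as follows, unless noted: active = inhibition at or above 50% at 10 µM; inactive = inhibition below 50%.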

Tests used:
[1] = inhibitors of TNFa-induced NFkB p65 translocation, primary screen, imaging, HUVEC, MLSMR starter and 10KST1 sets (AID 438;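 active = inhibition above 20% together with a positive visual image hit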;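 also: compound added about 3h40 before a 20 min TNFalpha stimulation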;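 as to inhibition: signal is the nuclear over cytoplasmic p65 intensity ratio per well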); conditions: HUVEC TNFa-induced p65 nuclear translocation; cell count: measured here: nuclei count (cytotoxicity indicator), at 2.08 µM; inhibition: at 2 µM, stronger effect = higher value, 0% TNFa-plus-vehicle, 100% no-TNFa wells
[2] = inhibitors of mutant huntingtin aggregation, primary screen, imaging, exon1htt(103Q)mCFP cells, high-content imaging (AID 483;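 active = visual image review flags a hit and inhibition of aggregation exceeds 20%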;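 also: compound exposure lasted 3 days before fixation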;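 as to nuclei count: percent of the per-plate median nuclei count of sample wells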); conditions: exon1htt(103Q)mCFP cell line, aggregate imaging, at 2 µM; inhibition of aggregation: stronger effect = higher value; nuclei count: measured here: cell count, toxicity
[3] = inhibitors of E-selectin induction by TNFa, primary screen, imaging, HUVEC, immunofluorescence, MLSMR starter and 10KST1 sets (AID 487;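 active = visually confirmed hit in the image check and inhibition above 20%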;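 as to inhibition: signal is fraction of cell area covered by stained E-selectin grains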;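 as to nuclei count: 100% = median nuclei count of all wells on the same plate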); conditions: HUVEC TNFalpha-induced E-selectin immunofluorescence imaging, at 2 µM; inhibition: stronger effect = higher value; nuclei count: measured here: cell number, toxicity
[4] = target: Voltage-gated potassium channel subunit beta-2 (Rattus norvegicus) (UniProt P62483); experiment: KvBeta enzyme negative modulators, primary screen, biochemical, NADPH fluorescence (AID 622;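 active = fluorescence slope higher than the sample average by over 3 SD, cut at about -0.22 in these data, passing the limit was not always enough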;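 also: slope of raw intensity against log time taken from 70 to 1610 s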); conditions: recombinant KvBeta, 4-cyanobenzaldehyde reduction, at 10 µM, stronger effect = higher value
Voltage-gated potassium channel subunit beta-2 (Rattus norvegicus), sequence (P62483 whole entry, looked up): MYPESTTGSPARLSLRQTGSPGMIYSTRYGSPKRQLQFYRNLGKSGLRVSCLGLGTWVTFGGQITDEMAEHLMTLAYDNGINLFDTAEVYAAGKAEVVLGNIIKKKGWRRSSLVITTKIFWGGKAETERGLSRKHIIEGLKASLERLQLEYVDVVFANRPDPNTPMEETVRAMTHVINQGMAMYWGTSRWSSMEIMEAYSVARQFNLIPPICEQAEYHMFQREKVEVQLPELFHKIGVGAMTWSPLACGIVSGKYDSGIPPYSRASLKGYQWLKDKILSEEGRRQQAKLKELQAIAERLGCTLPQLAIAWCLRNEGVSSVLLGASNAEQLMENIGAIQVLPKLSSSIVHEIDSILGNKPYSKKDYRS

[5] = target: Voltage-gated potassium channel subunit beta-2 (Rattus norvegicus) (UniProt P62483); experiment: KvBeta positive modulators, primary screen, biochemical, NADPH fluorescence (AID 623;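 active = NADPH fluorescence slope more negative than the mean of all samples by about 3 SD, 99.7% confidence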;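 also: fluorescence intensity change per second fitted from 20 to 320 s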); conditions: Recombinant KvBeta, NADPH fluorescence decrease slope, 10 min; at 10 µM; stronger effect = lower value
[6] = target: Muscarinic acetylcholine receptor M4 (Homo sapiens) (UniProt P08173); experiment: compounds altering M4/GIRK thallium flux, either direction, primary screen, M4 allosteric agonist project, cell-based, HEK293 M4/GIRK, BTC-AM (AID 625;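 active = fluorescence slope after compound addition differing from the mean of all tested samples at 99.7% confidence, mostly higher but some lower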;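 also: thallium influx through GIRK channels coupled to M4 in HEK293 cells with BTC-AM dye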); conditions: at 10 µM, actives lie on both sides
Muscarinic acetylcholine receptor M4 (Homo sapiens), sequence (P08173 whole entry, looked up): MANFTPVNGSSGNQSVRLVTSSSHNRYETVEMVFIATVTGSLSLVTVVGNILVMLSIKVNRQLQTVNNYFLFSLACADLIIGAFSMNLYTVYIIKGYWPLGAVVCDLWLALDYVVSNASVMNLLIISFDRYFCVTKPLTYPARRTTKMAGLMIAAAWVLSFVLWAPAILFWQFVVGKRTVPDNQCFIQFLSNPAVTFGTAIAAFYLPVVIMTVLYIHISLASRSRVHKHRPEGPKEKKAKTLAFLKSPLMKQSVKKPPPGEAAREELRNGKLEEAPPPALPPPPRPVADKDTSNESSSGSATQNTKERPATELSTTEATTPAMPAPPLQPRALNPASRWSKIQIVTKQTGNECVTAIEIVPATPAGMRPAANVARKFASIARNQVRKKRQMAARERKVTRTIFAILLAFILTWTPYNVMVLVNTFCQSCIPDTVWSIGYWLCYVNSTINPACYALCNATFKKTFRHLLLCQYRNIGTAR
Summary of the method: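 Material: HEK293 cells with M4 receptor and GIRK channels; Times: cells overnight at 37 °C, BTC-AM loading 1 h, reads 2 min total; Technique: kinetic BTC-AM fluorescence sampled at 1 Hz, 10 s pre-addition baseline; Read-out basis: slope over 15–24 s of trace normalized to starting intensity; Controls: carbachol positive, DMSO negative.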

[7] = inhibitors of Sendai virus-induced IRF3 signaling, primary screen, TLR/RLR signaling modifier project, cell-based, Sendai virus stimulus, luciferase, 10K MLSCN set (AID 602276); conditions: HEK293 RL24 IRF3 luciferase reporter, at 10 µM, stronger effect = higher value;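 also: firefly luciferase from ISG56 promoter only with Renilla not read in this screen; 0% = Sendai virus plus DMSO and 100% = medium plus DMSO without virus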
[8] = inhibitors of poly I:C-induced TLR3 signaling, primary screen, cell-based, poly I:C stimulus, luciferase, 10K MLSCN set (AID 602277;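 active = inhibition of the reporter signal at or above 50%; inactive = inhibition below 50%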); conditions: HEK293-TLR3 RL24 IRF3 luciferase reporter, at 10 µM, stronger effect = higher value

| Compound | cell count [1] | inhibition [1] | inhibition of aggregation [2] | nuclei count [2] | inhibition [3] | nuclei count [3] | fluorescence slope [4] | NADPH fluorescence slope [5] | fluorescence slope [6] | inhibition [7] | inhibition [8] |
| --- | --- | --- | --- | --- | --- | --- | --- | --- | --- | --- | --- |
| O=C1CC(N2CCC(C(=O)N3CCCCC3)CC2)C(=O)N1 (configuration not stated) | 349 | 4% (inactive) | 10.7% (inactive) | 115% | -37.4% (inactive) | 148% | -0.554 (inactive) | -3.8e-05 (inactive) | 0.00558 (inactive) | 19.9% (inactive) | 16.2% (inactive) |
| CC1(c2ccncc2)Nc2ccccc2-c2nc3ccccc3n21 (configuration not stated) | 394 | -13.4% (inactive) | 6.2% (inactive) | 69.9% | -182% (inactive) | 122% | -0.454 (inactive) | -2.1e-05 (inactive) | 0.00581 (inactive) | 6.46% (inactive) | -10% (inactive) |
| COc1ccc(N(CC(=O)Nc2ccccc2SC)S(C)(=O)=O)cc1OC | 485 | -15.7% (inactive) | -12% (inactive) | 65.5% | -4.5% (inactive) | 102% | -0.468 (inactive) | -9.7e-06 (inactive) | 0.00494 (inactive) | 19.9% (inactive) | 19.3% (inactive) |
| Cc1cc(C)n(CCCNC(=O)c2ccc(S(=O)(=O)NCc3ccco3)cc2)n1 | 682 | -4.4% (inactive) | -3.9% (inactive) | 108% | -9.9% (inactive) | 136% | -0.562 (inactive) | -8.3e-05 (inactive) | 0.00603 (inactive) | 18.9% (inactive) | 23% (inactive) |
| CCc1ccc2c(CN(CC)Cc3nc4ccccc4c(=O)[nH]3)cc(=O)oc2c1 | 530 | 1.4% (inactive) | 2% (inactive) | 114% | -23.3% (inactive) | 107% | -0.57 (inactive) | 5.5e-06 (inactive) | 0.00486 (inactive) | 17.1% (inactive) | 26.9% (inactive) |
| O=C(Cn1nc(C(F)(F)F)c2c1CCCC2)NCCN1CCOCC1 | 584 | -6.8% (inactive) | -26.7% (inactive) | 103% | -8.6% (inactive) | 93.4% | -0.516 (inactive) | -0.00011 (inactive) | 0.00274 (inactive) | 17.5% (inactive) | 25.2% (inactive) |
| Cc1ccc(S(=O)(=O)N2CCOCC2)cc1C(=O)Nc1ccc(-c2cn3ccsc3n2)cc1 | 614 | -6.3% (inactive) | -3% (inactive) | 113% | -29.6% (inactive) | 122% | -0.462 (inactive) | -8.9e-06 (inactive) | 0.00613 (inactive) | -3.48% (inactive) | -16.4% (inactive) |
| Cc1cc(NC(=O)CSc2nnc(C3CC3)n2C)no1 | 296 | 1.1% (inactive) | 15.4% (inactive) | 96.8% | -26.7% (inactive) | 93.5% | -0.55 (inactive) | -7.5e-05 (inactive) | 0.00523 (inactive) | 8.69% (inactive) | 16.1% (inactive) |
| O=C(Cn1nc(-c2ccc(Cl)cc2)ccc1=O)NCCCN1CCN(Cc2ccccc2)CC1 | 518 | 10.6% (inactive) | -12.5% (inactive) | 97.4% | -351% (inactive) | 135% | -0.585 (inactive) | 3e-05 (inactive) | 0.00673 (inactive) | -9.82% (inactive) | -23.5% (inactive) |
| C=CCC(NCc1ccco1)c1ccc(OC)cc1OC (configuration not stated) | 697 | 7.5% (inactive) | 4.4% (inactive) | 110% | -94.5% (inactive) | 108% | -0.597 (inactive) | 2.3e-05 (inactive) | 0.00584 (inactive) | 12.6% (inactive) | 18.9% (inactive) |
| Cc1cccc(N2CCN(C(=O)c3cc4c(=O)[nH]c5ccccc5c4n3C)CC2)c1C | 228 | 5.8% (inactive) | 5.3% (inactive) | 85.4% | -26.1% (inactive) | 106% | -0.529 (inactive) | -2.8e-05 (inactive) | 0.00424 (inactive) | 9.93% (inactive) | -17.5% (inactive) |
| O=S(=O)(c1ccccc1)N1CCSC1c1ccco1 (configuration not stated) | 444 | 1.2% (inactive) | 7% (inactive) | 100% | 33.5% (inactive) | 102% | -0.555 (inactive) | -4e-05 (inactive) | 0.00572 (inactive) | -30.7% (inactive) | -9.12% (inactive) |
